This is a sample that favours compounds with a hit; in the whole collection about 5.8% have one here.
Cl transport mod – KCC2 cotransporter modulators, thallium flux, primary screen, cell-based, HEK293 KCC2, FluoZin-2 fluorescence, MLSMR | KCC2 cells, thallium flux FluoZin-2 fluorescence | B-score of Tl+ flux slope (higher = more flux/activation; lower = inhibition) at 10 µM | 2.2% of 190,000 active | AID 1456, 2008;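 active = thallium flux slope and its plate-corrected score both differing from the plate sample mean at a set confidence after two filtering rounds, in either direction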;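 note: slope of fluorescence scaled to starting intensity during 10 to 20 s after thallium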
RBBP9 inh – human RBBP9 inhibitors, primary screen, biochemical, fluorescence polarization, FP-Rh probe, HTS; Serine hydrolase RBBP9 (Homo sapiens), O75884; recombinant RBBP9; inhibition, % at 7.94 µM; 0.2% of 220,000 active;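 active = inhibition above the campaign mean of all tested compounds plus 3 SD, cut at about 14% in these data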;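 note: plate controls were DMSO wells with RBBP9 for no effect and wells lacking RBBP9 protein for full effect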
Target sequence (O75884 whole entry, looked up): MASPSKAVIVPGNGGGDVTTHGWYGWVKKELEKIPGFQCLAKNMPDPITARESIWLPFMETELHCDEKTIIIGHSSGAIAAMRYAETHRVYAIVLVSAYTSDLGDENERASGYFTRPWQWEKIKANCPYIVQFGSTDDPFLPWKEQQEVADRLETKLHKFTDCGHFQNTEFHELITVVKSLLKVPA
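Test system – recombinant human RBBP9 · Input – RBBP9 2.5 µM in dispensing solution, pre-mixing · Medium – Tris buffer pH 8.0, NaCl, Pluronic · Schedule – preincubation 30 min plus labeling 45 min at 25 °C · Measured by – fluorescence polarization · Measure – % inhibition · Controls – DMSO and no-protein wells · Replicates – one well per compound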
WT yeast gro inh – growth inhibition of WT strain, primary screen, mitochondrial fusion inhibitor project, WT and mutant strains, chemical genetic; mitochondrial fusion phenotypic screen; inhibition, % at 10 µM; 2.1% of 190,000 active; AID 1362, 2008; in the data active = inhibition above about 58%; tested in S. cerevisiae
ROMK mod – ROMK potassium channel modulators, primary screen, cell-based, thallium flux, MLSMR library. ATP-sensitive inward rectifier potassium channel 1 (Homo sapiens), P48048. Tet-inducible ROMK, thallium flux fluorescence; actives lie on both sides. B-score at 10 µM. 2% of 130,000 active. AID 1918, 2009;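 active = signal ratio slope over the read window, or its plate-corrected B-score, at least 3 SD from the plate mean, either direction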;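 note: B-score of the F/F0 ratio slope over 7 to 12 s after thallium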
NCF1 inh – p47phox/p22phox peptide binding inhibitors, primary screen, biochemical, uHTS, NADPH oxidase regulatory subunit; Neutrophil cytosol factor 1 (Homo sapiens), P14598; fluorescence polarization, 2 h; inhibition, % at 24.7 µM; 0.53% of 220,000 active; AID 1274, 2008;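 active = inhibition above about 30%, limit read from the data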;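 note: 0% = p47phox with labelled peptide and 100% = labelled peptide alone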
14-3-3 Bad PPI – inhibitors of 14-3-3 zeta/Bad binding, primary screen, biochemical, TR-FRET, bovine 14-3-3 zeta; TR-FRET 14-3-3zeta/Dy647-pBad peptide displacement, 1 h; 0.71% of 220,000 active; 14-3-3 protein zeta/delta (Bos taurus), P63103; inhibition, % at 21.7 µM;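 active = inhibition above about 70%, limit read from the data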;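 note: 0% = full 14-3-3 plus peptide FRET controls and 100% = background without 14-3-3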
Target sequence (P63103 whole entry, looked up): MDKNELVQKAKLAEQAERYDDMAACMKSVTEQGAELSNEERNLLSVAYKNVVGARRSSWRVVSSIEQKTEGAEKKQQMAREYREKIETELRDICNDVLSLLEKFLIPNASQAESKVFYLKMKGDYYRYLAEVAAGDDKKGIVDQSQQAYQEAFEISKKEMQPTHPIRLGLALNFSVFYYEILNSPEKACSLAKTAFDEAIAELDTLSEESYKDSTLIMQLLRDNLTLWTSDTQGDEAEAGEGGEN
KCC2 sec1 – KCC2 modulators in sodium-free buffer, confirmation, cell-based, HEK293 KCC2, thallium flux, secondary assay; 15% of 3,700 active; FluoZin2 fluorescence; stronger effect = higher value; shares compounds with Cl transport mod; normalised thallium flux (F/F0 slope) at 10 µM;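 active = thallium flux slope above the same plate's solvent-only control mean plus 3 SD; inconclusive = the two replicate wells disagree; inactive = no significant difference from solvent-only control wells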
KCC2 bumet counter – thallium flux persisting under bumetanide in KCC2 cells, confirmation, counter-screen for KCC2 modulator project, cell-based, HEK293 KCC2, FluoZin2, secondary assay 3. shares compounds with Cl transport mod. HEK293-KCC2 + bumetanide/ouabain; stronger effect = higher value. normalized thallium flux at 10 µM. 49% of 3,700 active. AID 1714, 2009;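 active = thallium entry rate above the same plate's blocked-transporter control wells by more than 3 SD; inconclusive = the two repeat wells disagree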;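 note: raw slope of fluorescence over initial fluorescence between 10 and 20 s after thallium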
KCC2 sec2 – KCC2 modulators without ouabain present, confirmation, cell-based, HEK293 KCC2, thallium flux, FluoZin2, secondary assay 2 | shares compounds with Cl transport mod | thallium flux FluoZin2 fluorescence; actives lie on both sides; F/F0 rise rate, 10–20 s post-thallium | normalized thallium flux at 10 µM | 23% of 3,700 active | AID 1715, 2009;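 active = thallium flux slope more than 3 SD above or below the plate's solvent-only control mean, mostly below; inconclusive = the two repeat wells disagreed; inactive = no significant shift from solvent-only controls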;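 note: raw slope with 0.1% DMSO as baseline and bumetanide as block control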
HEK counter1 – thallium flux modulation in parental HEK cells, confirmation, counter-screen for KCC2 modulator project, cell-based, counterscreen 1; shares compounds with Cl transport mod; HEK293 parental cells, thallium flux FluoZin2, ouabain; baseline-ratio fluorescence slope, 10–20 s after thallium; thallium flux rate (normalised fluorescence) at 10 µM; 46% of 3,700 active;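 active = thallium flux rate significantly above the same plate's solvent-only control wells, beyond their mean plus 3 SD; inconclusive = the two replicate wells gave conflicting results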
KCC2 ouabain – KCC2 inhibitors and activators, ouabain retest, confirmation, HEK-KCC2 cells. shares compounds with Cl transport mod. 48% of 3,700 active. raw Tl+ flux slope (below DMSO = inhibition, above = activation) at 10 µM. HEK293-KCC2, thallium flux FluoZin2 fluorescence; bidirectional: low = inhibitor, high = activator. AID 1717, 2009;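 active = thallium flux slope beyond 3 SD from same-plate DMSO control mean in most replicates, usually higher, sometimes lower; inconclusive = repeat tests gave conflicting results; inactive = no significant difference from controls in most replicates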;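 note: slope of initial-normalized fluorescence between seconds 10 and 20 after thallium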
HEK293 Tl flux2 – native HEK Tl+ uptake effects, second counter-screen – HEK cells, counterscreen 2, counter-screen for KCC2 modulator project, confirmation; shares compounds with Cl transport mod; HEK293 parental, thallium flux FluoZin-2 fluorescence slope; thallium flux slope at 10 µM; 33% of 3,700 active;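 active = thallium flux slope above the same plate's solvent-control mean plus 3 SD in both duplicate wells; inconclusive = duplicate wells that disagreed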;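 note: run without ouabain in cells lacking the KCC2 cotransporter; slope of fluorescence scaled to its starting value between 10 and 20 s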
The depositor's hits bear a star; ? = inconclusive; nt = not tested or not shown.

SMILES	Cl transport mod	RBBP9 inh	WT yeast gro inh	ROMK mod	NCF1 inh	14-3-3 Bad PPI	KCC2 sec1	KCC2 bumet counter	KCC2 sec2	HEK counter1	KCC2 ouabain	HEK293 Tl flux2
C/C(=N\NC(=O)Cc1cccc2ccccc12)c1ccncc1	-0.78	-6	7	0.0037	-2	-18	nt	nt	nt	nt	nt	nt
CC(C)(C)c1cc(-c2n[nH]c(=S)n2-c2ccccc2F)n[nH]1	39*	-15	nt	nt	1	-10	0.0072	0.047*	0.045*	0.033*	0.042*	0.03*
COc1ccc(-n2c(CSc3nc(C)cc(C)n3)nnc2SCC(=O)Nc2nccs2)cc1	nt	-4	19	-0.35	-3	-6	nt	nt	nt	nt	nt	nt
CC(C)(C)C(=O)NC(=S)N1CCCC1	0.47	1	6	-0.15	-4	-13	nt	nt	nt	nt	nt	nt
COc1ccc(-c2noc(-c3cccnc3)n2)cc1OC	0.026	-7	2	0.46	4	1	nt	nt	nt	nt	nt	nt
Cn1c(=O)c([N+](=O)[O-])c(NCc2ccccc2Cl)c2ccccc21	-4.5*	-3	nt	nt	-30	-3	0.0078	0.004	?	0.0063*	?	?
O=C(CSc1nnc(-c2ccco2)n1Cc1ccccc1)c1ccccc1	-8.2*	-9	-11	nt	-7	-2	0.0066	0.0047	?	?	0.015*	0.01
COc1ccc(C2=NN(C(=O)c3cccs3)C(O)(C(F)(F)F)C2)cc1 (stereo unspecified)	4.9*	-7	14	nt	-13	-11	?	0.0093*	0.033	?	0.022	0.011
CC(C)(C)C(=O)/C=c1\[nH]c(=O)/c(=C\c2ccccc2F)s1	18*	-2	3	0.93	-4	-4	0.0078	0.024*	0.038*	0.015*	0.032*	0.018*

Screening results as filed in PubChem BioAssay.
